Experimental data pooled from the literature.
Compare with care: the assays were run in different laboratories.
Target: Mitogen-activated protein kinase kinase kinase 15 (MAP3K15, Homo sapiens, UniProt Q6ZN16)
Sequence (Q6ZN16 1-1313, as in one of the studies): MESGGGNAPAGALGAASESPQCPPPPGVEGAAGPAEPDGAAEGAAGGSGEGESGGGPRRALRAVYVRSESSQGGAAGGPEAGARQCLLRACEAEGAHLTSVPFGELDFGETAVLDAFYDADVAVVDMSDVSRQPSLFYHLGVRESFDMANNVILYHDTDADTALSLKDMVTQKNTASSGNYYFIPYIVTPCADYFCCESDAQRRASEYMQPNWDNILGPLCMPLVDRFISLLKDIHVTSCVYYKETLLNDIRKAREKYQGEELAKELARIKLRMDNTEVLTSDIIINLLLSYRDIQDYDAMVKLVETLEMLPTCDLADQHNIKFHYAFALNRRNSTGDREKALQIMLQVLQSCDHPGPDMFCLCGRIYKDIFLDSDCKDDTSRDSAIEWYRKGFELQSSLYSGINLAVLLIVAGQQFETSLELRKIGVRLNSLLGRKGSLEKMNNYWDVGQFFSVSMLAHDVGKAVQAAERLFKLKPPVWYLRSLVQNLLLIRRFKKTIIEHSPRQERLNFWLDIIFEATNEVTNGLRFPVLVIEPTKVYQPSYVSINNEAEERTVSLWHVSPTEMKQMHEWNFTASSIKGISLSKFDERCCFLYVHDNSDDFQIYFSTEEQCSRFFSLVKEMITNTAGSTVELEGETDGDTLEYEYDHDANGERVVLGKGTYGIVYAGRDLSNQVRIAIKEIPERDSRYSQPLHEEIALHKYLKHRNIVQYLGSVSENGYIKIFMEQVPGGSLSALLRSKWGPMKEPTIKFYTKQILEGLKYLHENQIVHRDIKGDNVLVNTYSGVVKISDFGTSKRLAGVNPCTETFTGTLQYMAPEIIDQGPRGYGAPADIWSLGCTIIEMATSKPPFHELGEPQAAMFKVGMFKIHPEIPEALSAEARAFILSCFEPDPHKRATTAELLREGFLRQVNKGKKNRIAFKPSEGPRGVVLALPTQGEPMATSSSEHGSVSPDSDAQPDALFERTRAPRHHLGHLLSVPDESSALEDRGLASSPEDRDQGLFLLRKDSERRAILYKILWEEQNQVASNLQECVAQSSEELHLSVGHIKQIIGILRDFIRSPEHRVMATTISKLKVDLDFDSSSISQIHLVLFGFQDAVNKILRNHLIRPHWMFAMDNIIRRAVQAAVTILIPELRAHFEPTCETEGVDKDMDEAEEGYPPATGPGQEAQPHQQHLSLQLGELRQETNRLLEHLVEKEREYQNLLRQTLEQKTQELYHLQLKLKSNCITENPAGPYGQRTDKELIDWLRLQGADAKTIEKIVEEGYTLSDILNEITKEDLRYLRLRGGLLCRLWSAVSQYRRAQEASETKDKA

`Cc1nccc(COC(=O)N2C[C@@H]3[C@@H](CNC(=O)c4ccc5[nH]nnc5c4)[C@@H]3C2)n1` gave a remaining binding of 95% (cell-free assay; competition with immobilised ligand; 1 µM).
The remaining binding of `O=C(c1ccc(Nc2ncc(Cl)c(-c3ccc(Cl)s3)n2)cc1)N1CCC(N2CCCC2)CC1` is reported as 52% (binding; competition with immobilised ligand; 1 µM).
`CCN1CCN(Cc2ccc(C(=O)Nc3ccc(C)c(Oc4ccc5c(c4)CC(=O)N5)c3)cc2C(F)(F)F)CC1` gave a remaining binding of 100% (binding; competition with immobilised ligand; 1 µM).
With `COc1cnc(Nc2cccc(S(N)(=O)=O)c2)nc1N1CCN(c2ccccc2)CC1` the remaining binding was 78% (binding; competition with immobilised ligand; 1 µM).
The remaining binding of `Cn1cc(Cl)c2c(Oc3c(F)cc(Nc4cc(Cl)nc(N)n4)cc3F)ccnc21` is reported as 84% (cell-free assay; competition with immobilised ligand; 0.1 µM).
`F[C@@H]1CCN(c2nccc(-c3cnn4ncccc34)n2)C1` has a remaining binding of 100% (binding; 1 µM).
`O=C(O)c1cc(-c2ccc(C3CCNCC3)cc2)c2ccc(-c3ccc(C(F)(F)F)cc3)cc2c1` gave a remaining binding of 99% (cell-free assay; competition with immobilised ligand; 1 µM).
`CC1CCCN1c1nccc(-c2cnn3ncccc23)n1` (stereo not drawn) has a remaining binding of 100% (binding; 1 µM).
`O=C(NCCCN1CCOCC1)c1ccc(Nc2nccc(-c3cc4ccccc4s3)n2)cc1` has a remaining binding of 56% (binding; competition with immobilised ligand; 1 µM).
For `COc1cnc(Nc2cccc(S(N)(=O)=O)c2)nc1N1CCN(c2ccccc2)C(=O)C1`, the remaining binding was 69% (binding; competition with immobilised ligand; 1 µM).
With `CCCOc1ccc([C@@H]2[C@@H](C(=O)O)[C@H](c3ccc4c(c3)OCO4)CN2CC(=O)Nc2c(CC)cccc2CC)cc1` the remaining binding was 99% (cell-free assay; competition with immobilised ligand; 1 µM).
For `c1cnn2ncc(-c3ccnc(N4CCC45COC5)n3)c2c1`, the remaining binding was 68% (binding; 1 µM).
The remaining binding of `c1cncc(-c2cccc(Nc3nccc(NC4CCCCC4)n3)c2)c1` is reported as 77% (binding; competition with immobilised ligand; 10 µM).
`O=c1nc(-c2ccccn2)sc2ccccc12` gave a remaining binding of 100% (binding; competition with immobilised ligand; 1 µM).
`C[C@@H]1CCN(c2nccc(-c3cnn4ncccc34)n2)C1` has a remaining binding of 100% (binding; 1 µM).
With `Nc1cnc(N2CCc3cc(S(=O)(=O)Nc4c(F)cc(Cl)cc4F)cc(N4CCCC4=O)c32)nc1` the remaining binding was 100% (cell-free assay; competition with immobilised ligand; 1 µM).
`O=C(NCC1CCOCC1)c1n[nH]cc1NC(=O)c1c(F)cccc1F` gave a remaining binding of 72% (binding; competition with immobilised ligand; 1 µM).
`CN(C)c1nccc(-c2cnc3ncccn23)n1` gave a remaining binding of 100% (binding; 1 µM).
With `C=CC(=O)N1CCC(C(=O)NCC(=O)N2CCN(c3nc(-c4cnc(N)nc4C(F)F)nc(N4CCOCC4)n3)CC2)CC1` the remaining binding was 100% (binding; competition with immobilised ligand; 1 µM).
`N[C@@H]1CCN(c2nccc(-c3cnn4ncccc34)n2)C1` gave a remaining binding of 92% (binding; 1 µM).
`Cc1cnc(Nc2ccc(C(=O)N3CCC(N4CCCC4)CC3)cc2)nc1-c1cc2ccccc2s1` has a remaining binding of 38% (binding; competition with immobilised ligand; 1 µM).
